In ChEMBL document CHEMBL3272276, “Synthesis and antimicrobial evaluation of substituted 5,6-dihydro-5-nitrouracils” (1976):
≈ marks a conversion by molar mass, not a printed value. Calls of active or inactive are those of the source. No cut-off for these calls is given here.

Experiments:
Pseudomonas aeruginosa [1] = assay: Antimicrobial activity against Pseudomonas aeruginosa clinical isolate up to 0.4 umol/ml after 24 hrs by broth dilution assay; assay type: functional, organism-based
Outline: (§1)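 Clinical isolate tested by broth dilution in chemically defined medium. Serial dilutions span 0.4 to 0.005 μmol/ml. Incubation is 24 h at 35°. MIC is taken as the highest dilution of compound that prevents visible growth.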

Escherichia coli [2] = assay: Antimicrobial activity against Escherichia coli clinical isolate up to at 0.4 umol/ml after 24 hrs by broth dilution assay; assay type: functional, organism-based; outline: as §1
Staphylococcus aureus [3] = assay: Antimicrobial activity against Staphylococcus aureus clinical isolate up to 0.4 umol/ml after 24 hrs by broth dilution assay; assay type: functional, organism-based; outline: as §1
Candida albicans = assay: Antifungal activity against Candida albicans clinical isolate at 0.4 umol/ml after 24 hrs by broth dilution assay; assay type: functional, organism-based
Outline: (§2)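 Clinical isolates were tested by broth dilution using serial dilutions in chemically defined medium over 0.4 to 0.005 µmol/ml. Plates were incubated for 24 h at 35°. MIC was taken as the highest dilution that prevented visible growth.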

Escherichia coli [4] = assay: Antimicrobial activity against Escherichia coli clinical isolate after 24 hrs by broth dilution assay; assay type: functional; outline: as §2
[5] = tested on: Trichophyton mentagrophytes; assay: Antifungal activity against Trichophyton mentagrophytes clinical isolate at 0.4 umol/ml after 48 hrs by broth dilution assay; assay type: functional, organism-based
Outline: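 The clinical dermatophyte isolate was tested by broth dilution using serial dilutions in chemically defined medium over 0.4 to 0.005 µmol/ml. Inhibition was read after 48 h at 30°. MIC was the highest dilution with no visible growth.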

Pseudomonas aeruginosa [6] = assay: Antimicrobial activity against Pseudomonas aeruginosa clinical isolate after 24 hrs by broth dilution assay; assay type: functional; outline: as §2
Staphylococcus aureus [7] = assay: Antimicrobial activity against Staphylococcus aureus clinical isolate after 24 hrs by broth dilution assay; assay type: functional; outline: as §2

**Q.** Which Activity (Pseudomonas aeruginosa [1]) does the source give for `CC1NC(=O)NC(=O)C1[N+](=O)[O-]` (stereo unspecified) here?
**A.** The Activity was “inactive”.

**Q.** And the Activity (Escherichia coli [2])?
**A.** Its Activity is “inactive”.

**Q.** And the Activity (Staphylococcus aureus [3])?
**A.** Its Activity is “inactive”.

**Q.** What does the source list for `[N-]=[N+]=C1C=NC(=O)NC1=O`?
**A.** Activity (Candida albicans): inactive; MIC (Escherichia coli [4]): 20 µM (≈ 2.76 µg/mL); Activity [5]: inactive; MIC (Pseudomonas aeruginosa [6]): 40 µM (≈ 5.52 µg/mL); MIC (Staphylococcus aureus [7]): 10 µM (≈ 1.38 µg/mL)

**Q.** `CCOC(=O)[C@H]1O[C@@H](N2CC([N+](=O)[O-])C(=O)NC2=O)[C@H](O)[C@@H]1O` (stereo partly specified) was tested. Which Activity (Pseudomonas aeruginosa [1]) did it give?
**A.** The Activity was “inactive”.

**Q.** What about the Activity (Escherichia coli [2]) of the same compound?
**A.** Its Activity is “inactive”.

**Q.** What about the Activity (Staphylococcus aureus [3]) of the same compound?
**A.** Its Activity is “inactive”.

**Q.** How did the Activity (Pseudomonas aeruginosa [1]) turn out when `O=C1NCC([N+](=O)[O-])C(=O)N1` (stereo unspecified) was run?
**A.** The Activity was “inactive”.

**Q.** And the Activity (Escherichia coli [2])?
**A.** Its Activity is “inactive”.

**Q.** What about the Activity (Staphylococcus aureus [3]) of the same compound?
**A.** Its Activity is “inactive”.

**Q.** Which Activity (Pseudomonas aeruginosa [1]) does the source give for `O=C1NC(=O)N(c2ccc([N+](=O)[O-])cc2)CC1[N+](=O)[O-]` (stereo unspecified) here?
**A.** The Activity was “inactive”.

**Q.** What about the Activity (Escherichia coli [2]) of the same compound?
**A.** Its Activity is “inactive”.

**Q.** And the Activity (Staphylococcus aureus [3])?
**A.** Its Activity is “inactive”.

**Q.** `CCOC(=O)[C@H]1O[C@@H](n2cc([N+](=O)[O-])c(=O)[nH]c2=O)[C@H](O)[C@@H]1O` was tested. Which Activity (Pseudomonas aeruginosa [1]) did it give?
**A.** Its Activity is “inactive”.

**Q.** And the Activity (Escherichia coli [2])?
**A.** The Activity was “inactive”.

**Q.** What about the Activity (Staphylococcus aureus [3]) of the same compound?
**A.** Its Activity is “inactive”.

**Q.** Which results are given for `Cc1[nH]c(=O)[nH]c(=O)c1[N+](=O)[O-]`?
**A.** Activity (Pseudomonas aeruginosa [1]): inactive; Activity (Escherichia coli [2]): inactive; Activity (Staphylococcus aureus [3]): inactive

**Q.** For `O=c1[nH]c(=O)n(-c2ccc([N+](=O)[O-])cc2)cc1[N+](=O)[O-]`, which Activity (Pseudomonas aeruginosa [1]) is on record?
**A.** The Activity was “inactive”.

**Q.** And the Activity (Escherichia coli [2])?
**A.** The Activity was “inactive”.

**Q.** And the Activity (Staphylococcus aureus [3])?
**A.** The Activity was “inactive”.

**Q.** How did the Activity (Candida albicans) turn out when `[N-]=[N+]=C1C(=O)NC(=O)NC1O` (stereo unspecified) was run?
**A.** Its Activity is “inactive”.

**Q.** What about the MIC (Escherichia coli [4]) of the same compound?
**A.** Its MIC is 10 µM (≈ 1.56 µg/mL).

**Q.** And the Activity [5]?
**A.** The Activity was “inactive”.

**Q.** And the MIC (Pseudomonas aeruginosa [6])?
**A.** Its MIC is 20 µM (≈ 3.12 µg/mL).

**Q.** What about the MIC (Staphylococcus aureus [7]) of the same compound?
**A.** The MIC was 20 µM (≈ 3.12 µg/mL).
